Measured values taken from ChEMBL document CHEMBL1156517, “Targeting thyroid hormone receptor-beta agonists to the liver reduces cholesterol and triglycerides and improves the therapeutic index” (Proc Natl Acad Sci U S A, 2007).
Activity calls are given as the source filed them. The calls are words filed in the database; no cut-off is given here.

Key:
[1] = test system: Rattus norvegicus; assay: Toxicity in Sprague-Dawley rat assessed as suppression of thyroid hormone axis measured by decrease in TSH-beta mRNA level at 0.1 mg/kg, po after 7 weeks; assay type: organism-based; parameters: dose 0.1 mg/kg, route oral; settings: in vivo, 1176 h
Summary of the method: (§1)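 Male SD rats (n = 5–6 per group; baseline group n = 8) given vehicle (0.5% CMC/1% Lutrol F68) or drug orally once daily. One group per cohort weighed and killed by decapitation without anesthesia after 1, 2, 4 and 7 weeks. Trunk-blood serum assayed for total/free T3 and T4; TSH by [125I] radioimmunoassay with magnetic separation. Pituitary TSHβ mRNA also measured.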

[2] = test system: Rattus norvegicus; assay: Toxic cardiac effect in Sprague-Dawley rat assessed as increase in first derivative of left ventricular pressure at 1 mg/kg/day, po; assay type: toxicity, organism-based, Heart left ventricle; parameters: route oral; settings: in vivo
Summary of the method: (§2)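 Male SD rats (n = 6 per group) dosed daily by oral gavage for 7 days; vehicle group included. On day 7, rats anesthetized with isoflurane; catheter-tip transducer inserted into left ventricle via right carotid artery. LV pressure, LV dP/dt and heart rate (lead I ECG) recorded digitally. Systolic/diastolic aortic pressure taken by retracting catheter into proximal aorta.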

[3] = test system: Mus musculus; assay: Decrease in cholesterol level in LDLR deficient C57BL/6 mouse at 5 mg/kg/day once daily for 7 days; assay type: functional, organism-based
[4] = test system: Mus musculus; assay: Decrease in liver triglyceride level in po dosed diet-induced obese C57BL/6 mouse after 14 days; assay type: functional; parameters: scale not given: the % may be the effect or the level left
Summary of the method: (§3)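 DIO mice were male C57BL/6 fed a 60%-fat (by kcal) diet from about 4 weeks of age for about 170 days. They were grouped (n = 8) to match cholesterol and body weight. Dosing was oral, once daily for 2 weeks, in 0.5% CMC/1% Lutrol F68. At kill, blood was taken by cardiac puncture for plasma TGs. The liver was removed and weighed, and hepatic TGs were measured.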

[5] = test system: Mus musculus; assay: Reduction in plasma cholesterol level in po dosed diet-induced obese C57BL/6 mouse after 2 weeks; assay type: functional; parameters: scale not given: the % may be the effect or the level left
Summary of the method: (§4)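 Male C57BL/6 mice, about 4 weeks old, fed a high-fat diet (60% kcal fat) for about 170 days. Assigned to groups (n = 8) matched for cholesterol and body weight. Dosed orally once daily in 0.5% CMC/1% Lutrol F68 for 2 weeks. Baseline blood taken by tail nick. At end, cardiac-puncture blood used for cholesterol, TGs, glucose and thyroid hormones; liver weighed and hepatic TGs measured.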

[6] = test system: Rattus norvegicus; assay: Toxic cardiac effect on Sprague-Dawley rat assessed as decrease in body weight gain at 1 mg/kg/day, po; assay type: toxicity, organism-based; parameters: route oral; scale not given: the % may be the effect or the level left; settings: in vivo
[7] = test system: Mus musculus; assay: Decrease in cholesterol level in LDLR deficient C57BL/6 mouse at 0.5 mg/kg/day once daily for 7 days; assay type: functional, organism-based
[8] = test system: Mus musculus; assay: Effect on hepatic LDLR mRNA level in LDLR deficient C57BL/6 mouse at 0.5 mg/kg/day once daily for 7 days; assay type: functional
[9] = test system: Rattus norvegicus; assay: Toxicity in Sprague-Dawley rat assessed as suppression of thyroid hormone axis measured by decrease in serum TSH level at 0.1 mg/kg, po after 7 weeks; assay type: organism-based; parameters: dose 0.1 mg/kg, route oral; settings: in vivo, 1176 h; summary of the method: as §1
[10] = test system: Rattus norvegicus; assay: Toxic cardiac effect on Sprague-Dawley rat assessed as increase in systolic aortic pressure at >= 1 mg/kg/day, po for 7 days; assay type: toxicity, organism-based; parameters: route oral; settings: in vivo, 168 h; summary of the method: as §2
[11] = test system: Rattus norvegicus; assay: Toxicity in Sprague-Dawley rat assessed as suppression of thyroid hormone axis measured by decrease in total […]-L-thyronine level at 0.1 mg/kg, po after 7 weeks; assay type: organism-based; parameters: dose 0.1 mg/kg, route oral; settings: in vivo, 1176 h
[12] = test system: Rattus norvegicus; assay: Toxicity in Sprague-Dawley rat assessed as suppression of thyroid hormone axis measured by decrease in free 3,5,3',5'-triiodo-L-thyronine level at 0.1 mg/kg, po after 7 weeks; assay type: organism-based; parameters: dose 0.1 mg/kg, route oral; settings: in vivo, 1176 h; summary of the method: as §1
[13] = test system: Mus musculus; assay: Reduction in blood glucose level in po dosed diet-induced obese C57BL/6 mouse; assay type: functional, organism-based; summary of the method: as §4
[14] = organism: Rattus norvegicus; assay: Reduction in plasma cholesterol level in cholesterol fed Sprague-Dawley rat; assay type: functional
[15] = test system: Rattus norvegicus; assay: Toxicity in Sprague-Dawley rat assessed as suppression of thyroid hormone axis measured by decrease in total 3,5,3',5'-tetraiodo-L-thyronine level at 1 mg/kg, po after 7 weeks; assay type: organism-based; parameters: dose 1 mg/kg, route oral; settings: in vivo, 1176 h
[16] = test system: Rattus norvegicus; assay: Toxicity in Sprague-Dawley rat assessed as suppression of thyroid hormone axis measured by decrease in total 3,5,3',5'-tetraiodo-L-thyronine level at 0.1 mg/kg, po after 7 weeks; assay type: organism-based; parameters: dose 0.1 mg/kg, route oral; settings: in vivo, 1176 h
[17] = test system: Mus musculus; assay: Decrease in cholesterol level in wild-type C57BL/6 mouse at 5 mg/kg/day once daily for 7 days; assay type: functional, organism-based
[18] = test system: Rattus norvegicus; assay: Toxic cardiac effect on Sprague-Dawley rat assessed as increase in heart rate at >= 1 mg/kg/day, po for 7 days; assay type: toxicity, organism-based; parameters: route oral; settings: in vivo, 168 h; summary of the method: as §2
[19] = test system: Rattus norvegicus; assay: Toxic cardiac effect on Sprague-Dawley rat assessed as increase in first derivative of left ventricular pressure at >= 1 mg/kg/day, po for 7 days; assay type: toxicity, organism-based, Heart left ventricle; parameters: route oral; settings: in vivo, 168 h; summary of the method: as §2
[20] = test system: Mus musculus; assay: Decrease in body weight in diet-induced obese C57BL/6 mouse at 0.03 mg/kg, po; assay type: functional; parameters: scale not given: the % may be the effect or the level left
[21] = test system: Rattus norvegicus; assay: Toxicity in Sprague-Dawley rat assessed as suppression of thyroid hormone axis measured by decrease in free 3,5,3',5'-triiodo-L-thyronine level at 1 mg/kg, po after 7 weeks; assay type: organism-based; parameters: dose 1 mg/kg, route oral; settings: in vivo, 1176 h; summary of the method: as §1
[22] = test system: Rattus norvegicus; assay: Toxicity in Sprague-Dawley rat assessed as suppression of thyroid hormone axis measured by decrease in serum TSH level at 1 mg/kg, po after 7 weeks; assay type: organism-based; parameters: dose 1 mg/kg, route oral; settings: in vivo, 1176 h; summary of the method: as §1
[23] = test system: Mus musculus; assay: Reduction in total […]-L-thyronine level in po dosed diet-induced obese C57BL/6 mouse; assay type: functional, organism-based; summary of the method: as §4
[24] = test system: Mus musculus; assay: Decrease in liver weight in po dosed diet-induced obese C57BL/6 mouse after 14 days; assay type: functional; parameters: scale not given: the % may be the effect or the level left; summary of the method: as §3
[25] = test system: Rattus norvegicus; assay: Toxicity in Sprague-Dawley rat assessed as suppression of thyroid hormone axis measured by decrease in free 3,5,3',5'-tetraiodo-L-thyronine level at 1 mg/kg, po after 7 weeks; assay type: organism-based; parameters: dose 1 mg/kg, route oral; settings: in vivo, 1176 h; summary of the method: as §1
[26] = test system: Rattus norvegicus; assay: Effect on malic enzyme mRNA expression in po dosed Sprague-Dawley rat liver; assay type: functional, organism-based; settings: TDE = time-dependent effect
Summary of the method: (§5)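 Killed 3, 8 and 24 h post-dose under 2.5% isoflurane. Pituitary and thyroid snap-frozen; liver, heart, soleus, spleen and kidney freeze-clamped. mRNA by quantitative real-time PCR, expressed as fold-change vs vehicle.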

[27] = test system: Rattus norvegicus; assay: Effect on type 1 iodothyronine deiodinase mRNA expression in po dosed Sprague-Dawley rat liver; assay type: functional, organism-based; settings: TDE = time-dependent effect; summary of the method: as §5
[28] = test system: Rattus norvegicus; assay: Toxic cardiac effect in Sprague-Dawley rat assessed as increase in heart weight at 1 mg/kg/day, po; assay type: toxicity, organism-based; parameters: route oral; settings: in vivo
[29] = test system: Rattus norvegicus; assay: Toxicity in Sprague-Dawley rat assessed as suppression of thyroid hormone axis measured by decrease in free 3,5,3',5'-tetraiodo-L-thyronine level at 0.1 mg/kg, po after 7 weeks; assay type: organism-based; parameters: dose 0.1 mg/kg, route oral; settings: in vivo, 1176 h; summary of the method: as §1
[30] = test system: Mus musculus; assay: Decrease in cholesterol level in wild-type C57BL/6 mouse at 0.5 mg/kg/day once daily for 7 days; assay type: functional, organism-based
[31] = test system: Rattus norvegicus; assay: Effect on LDLR mRNA expression in po dosed Sprague-Dawley rat liver; assay type: functional, organism-based; settings: TDE = time-dependent effect
[32] = test system: Rattus norvegicus; assay: Effect on SREBP-1c mRNA expression in po dosed Sprague-Dawley rat liver; assay type: functional, organism-based; settings: TDE = time-dependent effect
[33] = test system: Mus musculus; assay: Increase in heart weight in po dosed diet-induced obese C57BL/6 mouse; assay type: functional, organism-based
[34] = test system: Rattus norvegicus; assay: Toxicity in Sprague-Dawley rat assessed as suppression of thyroid hormone axis measured by decrease in TSH-beta mRNA level at 1 mg/kg, po after 7 weeks; assay type: organism-based; parameters: dose 1 mg/kg, route oral; settings: in vivo, 1176 h; summary of the method: as §1
[35] = test system: Rattus norvegicus; assay: Toxic cardiac effect in Sprague-Dawley rat assessed as increase in heart rate at 1 mg/kg/day, po; assay type: toxicity, organism-based; parameters: route oral; settings: in vivo; summary of the method: as §2
[36] = test system: Mus musculus; assay: Reduction in total 3,5,3',5'-tetraiodo-L-thyronine level in po dosed diet-induced obese C57BL/6 mouse; assay type: functional, organism-based; summary of the method: as §4
[37] = test system: Rattus norvegicus; assay: Toxicity in Sprague-Dawley rat assessed as suppression of thyroid hormone axis measured by assessed as decrease in total […]-L-thyronine level at 1 mg/kg, po after 7 weeks; assay type: organism-based; parameters: dose 1 mg/kg, route oral; settings: in vivo, 1176 h; summary of the method: as §1
[38] = test system: Mus musculus; assay: Effect on hepatic LDLR mRNA level in wild-type C57BL/6 mouse at 0.5 mg/kg/day once daily for 7 days; assay type: functional

- Activity [26]: tde
- Activity [27]: tde
Compound: CC(C)c1cc(Oc2c(Cl)cc(CC(=O)O)cc2Cl)ccc1O
- Activity [1]: Active
- Activity [2]: Active
- Activity [3]: inactive
- Activity [4]: 33%
- Activity [5]: 67%
- Activity [6]: 61%
- Activity [7]: inactive
- Activity [8]: -10.6%
- Activity [9]: Active
- Activity [10]: Active
- Activity [11]: Active
- Activity [12]: Active
- Activity [13]: Active
- ED50 [14]: 0.05 mg/kg
- Activity [15]: Active
- Activity [16]: Active
- Activity [17]: Active
- Activity [18]: Active
- Activity [19]: Active
- Activity [20]: 3%
- Activity [21]: Active
- Activity [22]: Active
- Activity [23]: Active
- Activity [24]: 33%
- Activity [25]: Active
- Activity [28]: Active
- Activity [29]: Active
- Activity [30]: Active
- Activity [31]: tde
- Activity [32]: tde
- Activity [33]: Active
- Activity [34]: Active
- Activity [35]: Active
- Activity [36]: Active
- Activity [37]: Active
- Activity [38]: -55.8%
